pIC50: −log10 of the molar value. The source made the active and inactive calls. No cut-off for these calls is given here.

Experiment [1] addresses T1, Phospholipase A and acyltransferase 2 (Homo sapiens, UniProt Q9NWW9).
T1 sequence (Q9NWW9 whole entry): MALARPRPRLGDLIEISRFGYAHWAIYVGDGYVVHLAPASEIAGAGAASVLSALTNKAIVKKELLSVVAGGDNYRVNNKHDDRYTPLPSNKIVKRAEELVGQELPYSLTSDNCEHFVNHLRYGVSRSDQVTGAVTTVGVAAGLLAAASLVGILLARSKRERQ
In words: Inhibition of full-length C-terminal FLAG-tagged human PLAAT2 expressed in HEK293T cell lysate preincubated for 30 mins followed by MB064 addition and measured after 20 mins by SDS-PAGE based ABPP analysis. The format is cell-free, HEK-293T. A digest of the protocol:
(§1)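 Dose–response competitive ABPP on cytosol only, from HEK293T overexpressing FLAG-tagged PLAAT. Inhibitor 30 min rt, then MB064 20 min rt. PLAAT2 0.25 μg/μL with 250 nM probe; PLAAT3 0.5 μg/μL with 250 nM; PLAAT4 and PLAAT5 1 μg/μL with 500 nM. Fluorescence normalized to Coomassie. IC50 from curves, reported as pIC50 ± SEM, n = 3.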

The target in experiment [2] is T2, Phospholipase A and acyltransferase 3 (Homo sapiens, UniProt P53816).
T2 sequence (P53816 whole entry): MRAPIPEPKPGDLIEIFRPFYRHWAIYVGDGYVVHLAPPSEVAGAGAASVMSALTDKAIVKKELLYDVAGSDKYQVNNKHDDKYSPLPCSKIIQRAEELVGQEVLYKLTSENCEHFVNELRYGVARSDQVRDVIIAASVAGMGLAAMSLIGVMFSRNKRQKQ
The experiment in a line: Inhibition of full-length C-terminal FLAG-tagged human PLAAT3 expressed in HEK293T cell lysate preincubated for 30 mins followed by MB064 addition and measured after 20 mins by SDS-PAGE based ABPP analysis. The format is cell-free, HEK-293T. A digest of the protocol:
as §1

The target of experiment [3] is T3, Phospholipase A and acyltransferase 4 (Homo sapiens, UniProt Q9UL19).
T3 sequence (Q9UL19 whole entry): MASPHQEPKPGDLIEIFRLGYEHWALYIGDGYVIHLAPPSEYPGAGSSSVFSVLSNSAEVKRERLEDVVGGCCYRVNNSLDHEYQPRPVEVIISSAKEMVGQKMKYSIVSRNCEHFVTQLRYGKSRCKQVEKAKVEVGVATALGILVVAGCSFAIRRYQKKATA
In words: Inhibition of full-length C-terminal FLAG-tagged human PLAAT4 expressed in HEK293T cell lysate preincubated for 30 mins followed by MB064 addition and measured after 20 mins by SDS-PAGE based ABPP analysis. The format is cell-free, HEK-293T. The gist of the method:
as §1

Experiment [4] addresses T4, Phospholipase A and acyltransferase 5 (Homo sapiens, UniProt Q96KN8).
T4 sequence (Q96KN8 whole entry): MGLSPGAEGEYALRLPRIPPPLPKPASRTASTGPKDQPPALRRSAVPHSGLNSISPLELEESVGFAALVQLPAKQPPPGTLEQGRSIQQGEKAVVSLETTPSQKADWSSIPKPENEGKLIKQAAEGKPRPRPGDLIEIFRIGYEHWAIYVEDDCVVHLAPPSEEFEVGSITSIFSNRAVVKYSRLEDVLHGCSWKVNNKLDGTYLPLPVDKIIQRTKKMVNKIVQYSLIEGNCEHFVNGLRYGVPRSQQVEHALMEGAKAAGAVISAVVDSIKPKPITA
In words: Inhibition of full-length C-terminal FLAG-tagged human PLAAT5 expressed in HEK293T cell lysate preincubated for 30 mins followed by MB064 addition and measured after 20 mins by SDS-PAGE based ABPP analysis. The format is cell-free, HEK-293T. A digest of the protocol:
as §1

For experiment [5], the species on record is Homo sapiens. In words: Selectivity index, difference between pIC50 for full-length C-terminal FLAG-tagged human PLAAT5 expressed in HEK293T cell lysate to pIC50 for full-length C-terminal FLAG-tagged human PLAAT2 expressed in HEK293T cell lysate. The gist of the method:
(§2)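 Cytosol of HEK293T cells transiently transfected (PEI) with C-terminal FLAG-tagged human PLAAT, harvested at 48 or 72 h. Dose-response: pretreated with inhibitor or DMSO for 30 min at rt, then labelled with MB064 for 20 min at rt. Protein and MB064: PLAAT2 0.25 μg/μL, 250 nM; PLAAT3 0.5 μg/μL, 250 nM; PLAAT4 1 μg/μL, 500 nM; PLAAT5 1 μg/μL, 500 nM. Read by SDS-PAGE in-gel fluorescence normalized to Coomassie. Triplicate pIC50s; index is the pIC50 difference.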

The species entered for experiment [6] is Homo sapiens. In words: Selectivity index, difference between pIC50 for full-length C-terminal FLAG-tagged human PLAAT5 expressed in HEK293T cell lysate to pIC50 for full-length C-terminal FLAG-tagged human PLAAT3 expressed in HEK293T cell lysate. The gist of the method: as §2
The species named for experiment [7] is Homo sapiens. The experiment in a line: Selectivity index, difference between pIC50 for full-length C-terminal FLAG-tagged human PLAAT5 expressed in HEK293T cell lysate to pIC50 for full-length C-terminal FLAG-tagged human PLAAT4 expressed in HEK293T cell lysate. The gist of the method: as §2
The target in experiment [8] is T5, Phospholipase A and acyltransferase 2 (Homo sapiens) (UniProt Q9NWW9).
T5 sequence (whole entry): T1 sequence (Q9NWW9 whole entry)
In words: Inhibition of full-length C-terminal FLAG-tagged human PLAAT2 expressed in HEK293T cell lysate at 10 uM preincubated for 30 mins followed by MB064 addition and measured after 20 mins by SDS-PAGE based ABPP analysis. The format is cell-free. Conditions: HEK-293T. A digest of the protocol: (§3)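 Cytosol from HEK293T cells transiently transfected (PEI) with C-terminal FLAG-tagged human PLAAT, harvested 48–72 h. Inhibitor 10 μM, 30 min rt, then MB064 probe 20 min rt. Protein/MB064: PLAAT2 0.25 μg/μL, 250 nM; PLAAT3 0.5 μg/μL, 250 nM; PLAAT4 1 μg/μL, 500 nM; PLAAT5 1 μg/μL, 500 nM. Read-out: in-gel fluorescence after SDS-PAGE, normalized to Coomassie. Triplicate.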

Experiment [9] has as its target Phospholipase A and acyltransferase 3 (Homo sapiens) (UniProt P53816). The experiment in a line: Inhibition of full-length C-terminal FLAG-tagged human PLAAT3 expressed in HEK293T cell lysate at 10 uM preincubated for 30 mins followed by MB064 addition and measured after 20 mins by SDS-PAGE based ABPP analysis. It counts as cell-free. Conditions: HEK-293T. A digest of the protocol:
as §3

The target in experiment [10] is Phospholipase A and acyltransferase 4 (Homo sapiens) (UniProt Q9UL19). In words: Inhibition of full-length C-terminal FLAG-tagged human PLAAT4 expressed in HEK293T cell lysate at 10 uM preincubated for 30 mins followed by MB064 addition and measured after 20 mins by SDS-PAGE based ABPP analysis. The format is cell-free. As to conditions: HEK-293T. A digest of the protocol:
as §3

The target of experiment [11] is T6, Phospholipase A and acyltransferase 5 (Homo sapiens) (UniProt Q96KN8).
T6 sequence (whole entry): T4 sequence (Q96KN8 whole entry)
In words: Inhibition of full-length C-terminal FLAG-tagged human PLAAT5 expressed in HEK293T cell lysate at 10 uM preincubated for 30 mins followed by MB064 addition and measured after 20 mins by SDS-PAGE based ABPP analysis. It counts as cell-free. As to conditions: HEK-293T. The gist of the method: as §3

For the molecule `O=C(CCc1ccc(Oc2ccccc2)cc1)C(=O)NCCc1ccccc1`, the pIC50 is 5.40 in [1], 5.40 in experiment [2], 5.90 in experiment [3] and 6.90 in [4]. In addition, the Selectivity Index in experiment [5], in experiment [6] and in [7] was 10 to 30 throughout.
Take `O=C(NCCc1ccccc1)C(O)CCc1ccc(Cl)cc1` (stereo unspecified): the pIC50 in experiment [1], in experiment [2], in [3] and in experiment [4] was below 5.00 throughout. For the same molecule, the inhibition result in [8], in experiment [9], in [10] and in experiment [11] was “inactive” in each case.
With `O=C(CCCc1ccccc1)C(=O)NCCc1ccc(O)cc1`, the pIC50 in experiment [1] was 5.90; in experiment [2] it was 5.80; in [3] it was 5.60; in [4] it was 6.80.
In the same order, the values of `O=C(/C=C/c1ccccc1)C(=O)NCCc1ccccc1` are 5.10, 5.80, 5.00 and 5.20.
With `CC(=O)C(=O)NCCc1ccccc1`, the pIC50 in [1], in [2], in experiment [3] and in [4] was below 5.00 throughout.
On to `O=C(NCc1ccccc1)C(F)(F)C(O)CCc1ccccc1` (stereo unspecified), for which the pIC50 in experiment [1], in experiment [2], in experiment [3] and in experiment [4] was below 5.00 throughout.
On to `O=C(CCCc1ccccc1)C(=O)NCCc1ccccc1Cl`, for which the negative logarithm of the IC50 (pIC50) in experiment [1] was 5.20; in experiment [2], 5.90; in experiment [3], 5.60; in [4], 6.10.
Turning to `O=C(CCCc1ccccc1)C(=O)NCCc1cccc(Cl)c1`, the negative-log IC50 (pIC50) was 6.10 in experiment [1], 6.70 in [2], 6.00 in experiment [3] and 7.30 in experiment [4].
`CN1CCN(C(=O)C(=O)CCc2ccc(Cl)cc2)CC1`: the negative-log IC50 (pIC50) in [1], in [2], in experiment [3] and in experiment [4] was below 5.00 each time.
As to `O=C(CCc1ccc(Cl)cc1)C(=O)N1CCCC1`, the pIC50 in [1], in experiment [2], in experiment [3] and in experiment [4] was below 5.00 throughout.
As for `O=C(/C=C/c1ccc(Br)cc1)C(=O)NCCc1ccccc1`, the pIC50 in experiment [1] was 5.30; in experiment [2], 5.60; in experiment [3], 5.20; in experiment [4], 6.20.
For `O=C(CCc1ccccc1)C(=O)NCCc1ccccc1`, in that order: below 5.00, below 5.00, 5.50 and 6.00.
In the same order, the values of `O=C(CCCCc1ccccc1)C(=O)NCCc1ccccc1` are 5.50, 6.00, 5.80 and 6.80.
For `CCN(CCc1ccccc1)C(=O)C(=O)CCc1ccc(Cl)cc1`, in that order: below 5.00, below 5.00, below 5.00 and below 5.00.
Take `CCNC(=O)C(=O)CCc1ccc(Cl)cc1`: the pIC50 was 5.60 in experiment [1], 5.10 in experiment [2], 5.40 in experiment [3] and 6.00 in experiment [4].
In the same order, the values of `O=C(/C=C/c1cccc(Br)c1)C(=O)NCCc1ccccc1` are below 5.00, below 5.00, 5.10 and 5.50.

What is called pIC50 is −log10 of the IC50, conventionally taken in molar units. A low value points to a high IC50.

Values taken from ChEMBL document CHEMBL4622983, “Structure-Activity Relationship Studies of α-Ketoamides as Inhibitors of the Phospholipase A and Acyltransferase Enzyme Family” (J Med Chem, 2020).
